Measurements from ChEMBL document CHEMBL1131113, “Design and synthesis of [2-(8,9-dioxo-2,6-diazabicyclo[5.2.0]non-1(7)-en-2-yl)-ethyl]phosphonic acid (EAA-090), a potent N-methyl-D-aspartate antagonist, via the use of 3-cyclobutene-1,2-dione as an achiral alpha-amino acid bioisostere” (J Med Chem, 1998).

Columns and labels:
Mus musculus = test: Effective dose against NMDA-induced lethality in mice on ip administration; format: functional
Glutamate NMDA receptor [1] = test: Tested in vitro for antagonistic activity at N-methyl-D-aspartate glutamate receptor by measuring displacement of [3H]TCP from crude synaptic membrane preparations obtained from rat brain; format: functional
Summary of the method: (§1)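 Same membranes incubated in triplicate 60 min at 25 °C with 2.5 nM [3H]TCP, 3 μM L-glutamate, 1 μM glycine, test drug. Nonspecific binding defined with 100 μM MK-801. Vacuum filtration on 0.1% PEI-pretreated filters, ice-cold buffer rinses, scintillation counting. IC50 with 95% confidence limits by nonlinear logistic regression over 5–10 concentrations.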

Glutamate NMDA receptor [2] = test: Displacement of [3H]CPP from rat brain synaptic membrane N-methyl-D-aspartate glutamate receptor
Summary of the method: (§2)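 Crude synaptic membranes, thawed, washed once in Tris-HCl, resuspended at 0.3–0.5 mg protein/mL (Lowry). Affinity from displacement of [3H]CPP binding per Murphy's method.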

Rattus norvegicus = species: Rattus norvegicus; test: Effect on infarct volume in the rat was determined by rat permanent focal ischemia model; format: functional
Summary of the method: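 Male Fisher-344 rats (290–310 g) under 2–4% isoflurane. Right common carotid occluded and distal MCA electrocoagulated transcranially, body temperature 37 ± 1 °C. Single iv bolus via tail vein (1 mL/kg, 10 mg/kg in 0.9% NaCl) 5 min post-occlusion. At 24 h, cresyl violet-stained 20 μm frozen sections at 400-μm intervals; infarct volume by image analysis; mean ± SE.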

[3] = biological target: T1, Glutamate NMDA receptor (Rattus norvegicus) (UniProt P35439+Q00959+Q00960+Q00961+Q62645+Q8VHN2+Q9R1M7); test: Tested in vitro at 100 uM for antagonistic activity at N-methyl-D-aspartate glutamate receptor by measuring displacement of [3H]TCP from crude synaptic membrane preparations obtained from rat brain; format: functional; summary of the method: as §1
[4] = biological target: T1, Glutamate NMDA receptor (Rattus norvegicus); test: Tested in vitro at 10000 nM for binding affinity at N-methyl-D-aspartate glutamate receptor by measuring displacement of [3H]CPP from crude synaptic membrane preparations obtained from rat brain; summary of the method: as §2

SMILES | ED50 (Mus musculus) [mg/kg] | IC50 (Glutamate NMDA receptor [1]) [µM] | IC50 (Glutamate NMDA receptor [2]) [µM] | Infarct volume (Rattus norvegicus) [mm**3] | inhibition [3] [%] | inhibition [4] [%]
O=C1C(O)=C2/C1=N\CCCCN2CCP(=O)(O)O | > 3 | 36 | 0.049 |  |  | 
O=C(O)[C@@H]1C[C@H](CP(=O)(O)O)CCN1 (single isomer, unassigned) [SELFOTEL] | 1.5 | 22 |  |  |  | 
O=C1C2=NCCN(CCP(=O)(O)O)C2=C1O | 6.1 | 29 | 0.092 |  |  | 
Nc1c(NCCP(=O)(O)O)c(=O)c1=O | 29 |  |  |  |  | 
O=c1c2c(c1=O)N(CCP(=O)(O)O)CCCN2 [PERZINFOTEL] | 2.1 | 7.6 | 0.03 | 43.2 |  | 
CC1(C)CN=C2C(=O)C(O)=C2N(CCP(=O)(O)O)C1 | 22 |  | 0.28 |  | 59 | 
O=C1C2=NCCCN(C/C=C/P(=O)(O)O)C2=C1O | > 5 | > 100 | > 10 |  |  | 
O=C1C2=NCCCN(CCCP(=O)(O)O)C2=C1O | > 10 | > 100 | > 1 |  |  | 
O=C1C2=NCCCN(CCc3nnn[nH]3)C2=C1O | > 5 | > 100 |  |  |  | 41
O=C([O-])CN1CCCN=C2C(=O)C(O)=C21.[Na+] | > 20 |  | 0.55 |  | 64 | 
O=C([O-])CCN1CCCN=C2C(=O)C(O)=C21.[Na+] | > 20 |  | 0.34 |  | 53 | 
O=C1C2=NCCCN(Cc3nn[nH]n3)C2=C1O | > 10 | 18 | 0.038 |  |  | 
O=C1C2=NCC(O)CN(CCP(=O)(O)O)C2=C1O (configuration not stated) | 1.8 | 10 | 0.019 |  |  | 
